Screening results (PubChem BioAssay)
Only some compounds are listed: those with a hit (about 2.6% of all), similar ones and a draw of the others.
CHT block: inhibitors of human choline transporter CHT | Q9GZV3 | 310,000 tested, 0.86% active | CHT-expressing cells, membrane potential dye, choline response; stronger effect = lower value | B-score at 10 µM;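 active = B-score over 3 SD under the library average, and starting fluorescence ratio not unusually high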;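 note: choline stimulus applied at its EC90 after an EC20 pre-addition; B-score computed on integrated fluorescence ratio after choline addition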
Cl transport mod: modulates chloride dependent transport by human KCC2 | Q9H2X9 | KCC2 cells, thallium flux FluoZin-2 fluorescence | B-score of Tl+ flux slope (higher = more flux/activation; lower = inhibition) at 10 µM | 190,000 tested, 2.2% active | AID 1456;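 active = thallium flux slope and its plate-corrected score both differing from the plate sample mean at a set confidence after two filtering rounds, in either direction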;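 note: slope of fluorescence scaled to starting intensity during 10 to 20 s after thallium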
Rad51 HR inh: blocks human Rad51 in homologous recombination. hRad51 DNA strand exchange, fluorescence dequenching. AID 1385. inhibition, % at 10 µM. 200,000 tested, 0.085% active;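 active = inhibition above 40% at the single screening dose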;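 note: 0% = DMSO control wells and 100% = blanks with heterologous ssDNA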
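Test system – preformed human Rad51 ssDNA filaments · Reagent – Donor/quencher-labelled 47-bp dsDNA substrate · Incubation – 37 °C 15-min filament assembly, 30-min compound preincubation, 15-min exchange · Signal – FRET fluorescence dequenching, excitation 485 nm, emission 520 nm · Read-out – percent inhibition from fluorescence, normalised to plate control and blank means · Benchmarks – plate control and blank wells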
CHT allo act: human CHT allosteric activation; CHT-expressing cells, membrane potential dye, choline EC20; stronger effect = higher value; LV-AA mutant CHT in HEK293 cells; B-score at 10 µM; 310,000 tested, 0.49% active; AID 488977;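 active = initial fluorescence not abnormally high and integrated response B-score, plate-corrected, over 3 SD above library mean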
CHT activ conf: confirmation of human choline transporter (CHT) activators | shares compounds with CHT allo act | CHT-expressing cells, membrane potential dye fluorescence (FDSS); % of choline EC20–EC90 response window; HEK293 expressing CHT LV-AA mutant; choline added at its EC20 | activation, % at 10 µM | 2,500 tested, 91% active;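 active = primary screen active, with duplicate mean activation above negative control mean plus 3 SD, cut at about 11% in these data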
HEK293 MP dye: activity in parental HEK293 cells lacking CHT; shares compounds with CHT allo act; membrane potential dye fluorescence (FDSS); measured after EC20 choline addition; ratio readout change at 10 µM, hits read low; 2,500 tested, 62% active; AID 623908;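 active = duplicate-averaged ratio beyond 3 SD from buffer wells, up or down, though filed actives are nearly all decreases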
Active calls of the source: *; i = inactive; . = no result shown.

SMILES	CHT block	Cl transport mod	Rad51 HR inh	CHT allo act	CHT activ conf	HEK293 MP dye
CCCn1ncc(C(=O)NC2CCCN(Cc3ccc(Cl)cc3)C2)c1C (stereo unspecified)	i	.	.	i	.	.
COc1ccc2nc(NC3=NCCC3)sc2c1	i	.	1	6.5*	54*	-45*
Cc1n(Cc2ccccc2)c2cc([N+](=O)[O-])ccc2[n+]1Cc1ccccc1	i	.	.	8.3*	72*	-58*
O=C(Cc1ccc2c(c1)OCCO2)N1CCN(c2ccccc2)CC1	i	-0.2	-2	i	.	.
CC(C)CC(C)N1CCC(n2nccc2NC(=O)CCc2ccccc2)CC1 (stereo unspecified)	i	.	.	i	32*	i
COc1ccccc1C(CNC(=O)c1ccc(NS(=O)(=O)c2ccc(F)c(C)c2)cc1)N1CCCC1 (stereo unspecified)	i	.	.	i	.	.
CC(C)N1CCc2c(sc(N)c2C#N)C1	i	.	.	6.4*	43*	-36*
C/C(=N\N1CCN(c2ccc(Cl)cc2)CC1)c1cccs1	i	1.2	-5	i	.	.
CC(C)(C)OC(=O)COc1cc(O)c2c(=O)cc(-c3ccccc3)oc2c1	i	-0.68	7	i	.	.
Cc1cccc(OCC(=O)Nc2ccccc2N2CCN(C)CC2)c1	i	.	.	11*	36*	i
CCC(O)(CC)C(=O)N/N=C/c1cc(Br)cc(Br)c1O	i	-0.86	2	i	14*	i
CCCCCCCCCCOC(=O)Cn1c(COc2ccccc2)[n+](C)c2ccccc21	i	.	.	i	.	.
COc1ccc(N(CC(=O)NCCSC2CCCCC2)S(=O)(=O)c2ccccc2)cc1OC	i	.	.	i	.	.
CC(C)(CO)CN1CCC(n2nccc2NC(=O)C2CCCC2)CC1	i	.	.	i	.	.
O=C(CNC1=NCCC1)c1ccc(Cl)cc1	i	1.2	5	i	30*	-25*
O=C1CC(N(Cc2ccco2)C(=O)Nc2ccc(F)cc2)C(=O)N1c1ccc(F)cc1 (stereo unspecified)	i	-0.032	4	i	.	.
Brc1cnc(N2CCCCC2)nc1N1CCOCC1	i	.	4	i	.	.
CCCCn1c(SCC(=O)NC2CCCC2)nc2ccccc2c1=O	i	.	.	i	.	.
CCN(CC)CCn1c(=N)n(CC(O)COc2ccccc2)c2ccccc21 (stereo unspecified)	i	-0.32	-29	7.3*	21*	i
CC(C)Sc1nc(N)c2c3c(sc2n1)CN(C)CC3	i	0.047	.	i	31*	-44*
Cn1c(Cl)c(C(=O)Nc2ccc(Cl)cc2)c2ccccc21	i	.	4	i	.	.
CN(C)/C=N/c1ncn(-c2ncc(C(F)(F)F)cc2Cl)n1	i	0.44	-12	i	.	.
COc1ccccc1N1CCN(c2cc(N3CCCC3)nc(C)n2)CC1	i	-0.05	4	7.5*	54*	-48*
Cc1ccc(S(=O)(=O)N2CCC(C(=O)N3Cc4ccccc4C3)CC2)cc1	i	-0.13	1	i	.	.
COc1cc2c(cc1OC)CN(S(=O)(=O)c1cccc(F)c1)CC2	i	.	.	i	.	.
SMILES	CHT block	Cl transport mod	Rad51 HR inh	CHT allo act	CHT activ conf	HEK293 MP dye
COc1ccc(-c2nc(C#N)c(NCCCN3CCOCC3)o2)cc1	i	-0.74	.	i	24*	-21*
COc1ccc(-c2cn(-c3ccc(Cl)cc3)c3[n+]2CCCCC3)cc1	i	1.5	.	7*	51*	-21*
CC(=O)NS(=O)(=O)c1ccc(N=c2ssc3c2-c2ccc(C)cc2NC3(C)C)cc1	i	-2.7	6	i	.	.
O=[N+]([O-])c1ccc(C2=CSC3=NCCN23)cc1	i	.	.	7.4*	43*	-61*
COc1ccc(C(=O)N(CCc2ccccc2)Cc2ccccc2)c(OC)n1	i	.	.	10*	14*	i
N#CC1=C(N)Oc2cc(N)ccc2C1c1cccc(Br)c1 (stereo unspecified)	i	.	.	i	34*	i
N#Cc1c(NC(=O)C2CC(Cl)=CCC2C(=O)O)sc2c1CCCC2 (stereo unspecified)	i	-0.0023	.	i	.	.
